From ChEMBL document CHEMBL1275392, “Assessment of chemoselective neoglycosylation methods using chlorambucil as a model” (2010)

Tests used:
Type in all cases: functional
[1] = tested on: MDA-MB-231; assay: Growth inhibition of human MDA-MB-231 cells at 10 uM after 7 days by celltiter-glo assay; conditions: MDA-MB-231, 168 h, read-out: GI
[2] = tested on: UO-31; assay: Growth inhibition of human UO31 cells at 10 uM after 7 days by celltiter-glo assay; conditions: UO-31, 168 h, read-out: GI
[3] = tested on: A498; assay: Growth inhibition of human A498 cells at 10 uM after 7 days by celltiter-glo assay; conditions: A498, 168 h, read-out: GI
[4] = tested on: 786-0; assay: Growth inhibition of human 786-0 cells at 10 uM after 7 days by celltiter-glo assay; conditions: 786-0, 168 h, read-out: GI
[5] = tested on: SK-OV-3; assay: Growth inhibition of human SKOV3 cells at 10 uM after 7 days by celltiter-glo assay; conditions: SK-OV-3, 168 h, read-out: GI
[6] = tested on: UACC-62; assay: Growth inhibition of human UACC62 cells at 10 uM after 7 days by celltiter-glo assay; conditions: UACC-62, 168 h, read-out: GI
[7] = tested on: SK-MEL-2; assay: Growth inhibition of human SK-MEL-2 cells at 10 uM after 7 days by celltiter-glo assay; conditions: SK-MEL-2, 168 h, read-out: GI
[8] = tested on: M14; assay: Growth inhibition of human M14 cells at 10 uM after 7 days by celltiter-glo assay; conditions: M14, 168 h, read-out: GI
[9] = tested on: Malme-3M; assay: Growth inhibition of human MALME-3M cells at 10 uM after 7 days by celltiter-glo assay; conditions: 168 h, read-out: GI
[10] = tested on: DU-145; assay: Growth inhibition of human DU145 cells at 10 uM after 7 days by celltiter-glo assay; conditions: DU-145, 168 h, read-out: GI
[11] = tested on: U-251; assay: Growth inhibition of human U251 cells at 10 uM after 7 days by celltiter-glo assay; conditions: U-251, 168 h, read-out: GI
[12] = tested on: SNB-75; assay: Growth inhibition of human SNB75 cells at 10 uM after 7 days by celltiter-glo assay; conditions: SNB-75, 168 h, read-out: GI
[13] = tested on: SF-539; assay: Growth inhibition of human SF539 cells at 10 uM after 7 days by celltiter-glo assay; conditions: SF-539, 168 h, read-out: GI
[14] = tested on: HT-29; assay: Growth inhibition of human HT-29 cells at 10 uM after 7 days by celltiter-glo assay; conditions: HT-29, 168 h, read-out: GI
[15] = tested on: COLO 205; assay: Growth inhibition of human COLO205 cells at 10 uM after 7 days by celltiter-glo assay; conditions: COLO 205, 168 h, read-out: GI
[16] = tested on: NCI-H322M; assay: Growth inhibition of human NCI-H322M cells at 10 uM after 7 days by celltiter-glo assay; conditions: 168 h, read-out: GI
[17] = tested on: NCI-H23; assay: Growth inhibition of human NCI-H23 cells at 10 uM after 7 days by celltiter-glo assay; conditions: NCI-H23, 168 h, read-out: GI
[18] = tested on: HOP-92; assay: Growth inhibition of human HOP92 cells at 10 uM after 7 days by celltiter-glo assay; conditions: HOP-92, 168 h, read-out: GI
[19] = tested on: EKVX; assay: Growth inhibition of human EKVX cells at 10 uM after 7 days by celltiter-glo assay; conditions: 168 h, read-out: GI
[20] = tested on: K562; assay: Growth inhibition of human K562 cells at 10 uM after 7 days by celltiter-glo assay; conditions: K562, 168 h, read-out: GI
[21] = tested on: HL-60(TB); assay: Growth inhibition of human HL-60(TB) cells at 10 uM after 7 days by celltiter-glo assay; conditions: HL-60, 168 h, read-out: GI
[22] = tested on: CCRF-CEM; assay: Growth inhibition of human CCRF-CEM cells at 10 uM after 7 days by celltiter-glo assay; conditions: 168 h, read-out: GI
[23] = tested on: SK-MEL-28; assay: Growth inhibition of human SK-MEL-28 cells after 7 days by celltiter-glo assay; conditions: SK-MEL-28, 168 h
[24] = tested on: SK-MEL-5; assay: Growth inhibition of human SK-MEL-5 cells after 7 days by celltiter-glo assay; conditions: SK-MEL-5, 168 h
[25] = tested on: UACC-62; assay: Growth inhibition of human UACC62 cells after 7 days by celltiter-glo assay; conditions: UACC-62, 168 h
[26] = tested on: OVCAR-3; assay: Growth inhibition of human OVCAR-3 cells after 7 days by celltiter-glo assay; conditions: OVCAR-3, 168 h
[27] = tested on: NCI/ADR-RES; assay: Growth inhibition of human NCI/ADR-RES cells after 7 days by celltiter-glo assay; conditions: 168 h
[28] = tested on: SK-OV-3; assay: Growth inhibition of human SKOV3 cells after 7 days by celltiter-glo assay; conditions: SK-OV-3, 168 h
[29] = tested on: SN12C; assay: Growth inhibition of human SN12C cells after 7 days by celltiter-glo assay; conditions: 168 h
[30] = tested on: BT-549; assay: Growth inhibition of human BT549 cells after 7 days by celltiter-glo assay; conditions: BT-549, 168 h
[31] = tested on: T47D; assay: Growth inhibition of human T47D cells after 7 days by celltiter-glo assay; conditions: 168 h
[32] = tested on: HT-29; assay: Ratio of compound GI50 to chlorambucil GI50 for human HT-29 cells
[33] = tested on: MDA-MB-435; assay: Growth inhibition of human MDA-MB-435 cells after 7 days by celltiter-glo assay; conditions: MDA-MB-435, 168 h
[34] = tested on: SNB-75; assay: Growth inhibition of human SNB75 cells after 7 days by celltiter-glo assay; conditions: SNB-75, 168 h
[35] = tested on: SNB-19; assay: Growth inhibition of human SNB19 cells after 7 days by celltiter-glo assay; conditions: SNB-19, 168 h
[36] = tested on: HT-29; assay: Growth inhibition of human HT-29 cells after 7 days by celltiter-glo assay; conditions: HT-29, 168 h
[37] = tested on: HCT-15; assay: Growth inhibition of human HCT15 cells after 7 days by celltiter-glo assay; conditions: HCT-15, 168 h
[38] = Growth inhibition of human p53 deficient H1299 cells after 7 days by celltiter-glo assay; conditions: NCI-H1299, 168 h
Summary of the method: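 Cells seeded at 500 per well in 384-well plates. Compounds came from 30 mM DMSO stocks, serially diluted and tested in quadruplicate. Incubation was 7 d at 37 °C under 5% CO2. Calcein AM (10 μM) and EthD-1 were added, followed by a fluorescence read. CellTiter-Glo lysis was then done for 10 min at room temperature, with a luminescence read. GI50 came from curve fitting.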

[39] = tested on: NCI-H522; assay: Growth inhibition of human NCI-H522 cells after 7 days by celltiter-glo assay; conditions: NCI-H522, 168 h
[40] = tested on: NCI-H460; assay: Growth inhibition of human NCI-H460 cells after 7 days by celltiter-glo assay; conditions: NCI-H460, 168 h
[41] = tested on: HOP-62; assay: Growth inhibition of human HOP62 cells after 7 days by celltiter-glo assay; conditions: HOP-62, 168 h
[42] = tested on: EKVX; assay: Growth inhibition of human EKVX cells after 7 days by celltiter-glo assay; conditions: 168 h
[43] = tested on: HL-60(TB); assay: Growth inhibition of human HL-60(TB) cells after 7 days by celltiter-glo assay; conditions: HL-60, 168 h

CON(CCCc1ccc(N(CCCl)CCCl)cc1)C1OC[C@@H](O)[C@@H]1O (stereo partly drawn)
inhibition of growth at 10 µM [1]: 87.5% | inhibition of growth at 10 µM [2]: 54.4% | inhibition of growth at 10 µM [3]: 114% | inhibition of growth at 10 µM [4]: 67.9% | inhibition of growth at 10 µM [5]: 72.8% | inhibition of growth at 10 µM [6]: 52.1% | inhibition of growth at 10 µM [7]: 100% | inhibition of growth at 10 µM [8]: 67.2% | inhibition of growth at 10 µM [9]: 69.7% | inhibition of growth at 10 µM [10]: 56.8% | inhibition of growth at 10 µM [11]: 59.9% | inhibition of growth at 10 µM [12]: 66.7% | inhibition of growth at 10 µM [13]: 51.8% | inhibition of growth at 10 µM [14]: 70.7% | inhibition of growth at 10 µM [15]: 93.3% | inhibition of growth at 10 µM [16]: 99% | inhibition of growth at 10 µM [17]: 54.4% | inhibition of growth at 10 µM [18]: 58.8% | inhibition of growth at 10 µM [19]: 91.2% | inhibition of growth at 10 µM [20]: 88.5% | inhibition of growth at 10 µM [21]: 68.3% | inhibition of growth at 10 µM [22]: 21.2% | GI50 [23]: 36.5 µM | GI50 [24]: 17.7 µM | GI50 [25]: 1.69 µM | GI50 [26]: 15.3 µM | GI50 [27]: 4.61 µM | GI50 [28]: 1.5 µM | GI50 [29]: 7.06 µM | GI50 [30]: 13.4 µM | GI50 [31]: 6.37 µM | RatioGI50 [32]: 12 | GI50 [33]: 21.1 µM | GI50 [34]: 19.5 µM | GI50 [35]: 33.4 µM | GI50 [36]: 0.41 µM | GI50 [37]: 0.53 µM | GI50 [38]: 0.37 µM | GI50 [39]: 10 µM | GI50 [40]: 1.7 µM | GI50 [41]: 8.28 µM | GI50 [42]: 37.9 µM | GI50 [43]: 1.88 µM
